ChEMBL document CHEMBL1687925, “Structure-activity relationships of cycloalkylamide derivatives as inhibitors of the soluble epoxide hydrolase” (J Med Chem, 2011)
Converted amounts (≈) assume the structure as drawn. Each block holds one compound with its values, some of them ahead of it.

Legend:
[1] = Inhibition of human soluble epoxide […] using fluorescent CMNPC as substrate after 10 mins by fluorometric assay
Method in brief: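 Recombinant human sEH, expressed in Sf9 cells via baculovirus with a His tag that was later removed, purified by metal-affinity and anion-exchange chromatography. Enzyme at 1 nM final, preincubated with inhibitor 10 min at 30 °C in 25 mM Bis-Tris/HCl pH 7.0. CMNPC then added at 5 μM. 6-Methoxy-2-naphthaldehyde fluorescence (ex 330/em 465 nm) followed for 10 min. IC50 by regression of at least six points; mean of three runs.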

[2] = Aqueous solubility of the compound in […] phosphate buffer at pH 7.4; format: physicochemical
Method in brief: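 Light-scattering method at 25± 1.5 °C. Compound in DMSO was added at varying concentrations to 0.1 M sodium phosphate, pH 7.4, at 5:95 (v/v) DMSO:buffer. Insolubility was read as the rise in turbidity, measured as optical density at 650 nm.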

[3] = Aqueous solubility of the compound in […] phosphate buffer at pH 7.4 relative to AUDA; format: physicochemical

SMILES: O=C(NCc1ccccc1)C12CC3CC(CC(C3)C1)C2
IC50 [1]: > 1000 nM

SMILES: O=C(NCCCc1ccccc1)C1CC1
IC50 [1]: > 1000 nM

SMILES: O=C(NCCCc1ccccc1)C1CCCC1
IC50 [1]: > 1000 nM

SMILES: O=C(NCCCc1ccccc1)C1CCCCC1
IC50 [1]: 235 nM

SMILES: O=C(NCCCc1ccccc1)C1CCC(O)CC1 (stereo unspecified)
IC50 [1]: > 1000 nM

SMILES: O=C1CCC(C(=O)NCCCc2ccccc2)CC1
IC50 [1]: > 1000 nM

SMILES: O=C(NCCCc1ccccc1)C1CCC(CO)CC1 (stereo unspecified)
IC50 [1]: 243 nM

SMILES: O=C(NCCCc1ccccc1)C1CCCO1 (stereo unspecified)
IC50 [1]: > 1000 nM

SMILES: O=C(NCCCc1ccccc1)C1CCOCC1
IC50 [1]: > 1000 nM

SMILES: O=C(O)C1CCC(C(=O)NCCCc2ccccc2)CC1 (stereo unspecified)
IC50 [1]: > 1000 nM

SMILES: COC(=O)C1CCCCC1C(=O)NCCCc1ccccc1 (stereo unspecified)
IC50 [1]: > 1000 nM

SMILES: COC(=O)C1C2C=CC(C2)C1C(=O)NCCCc1ccccc1 (stereo unspecified)
IC50 [1]: > 1000 nM

SMILES: O=C(NCCCc1ccccc1)C1(c2ccccc2)CC1
IC50 [1]: > 1000 nM

SMILES: O=C(NCCCc1ccccc1)C1(c2ccccc2)CCCC1
IC50 [1]: > 1000 nM

SMILES: O=C(NCCc1ccccc1)C12CC3CC(CC(C3)C1)C2
IC50 [1]: 230 nM

SMILES: COc1ccc(NC(=O)C23CC4CC(CC(C4)C2)C3)cc1
IC50 [1]: > 1000 nM

SMILES: COC(=O)c1ccc(CCNC(=O)C23CC4CC(CC(C4)C2)C3)cc1
IC50 [1]: 230 nM

SMILES: CN(CCCc1ccccc1)C(=O)C12CC3CC(CC(C3)C1)C2
IC50 [1]: 723 nM

SMILES: O=C(O)CCCCCCCCCCCNC(=O)NC12CC3CC(CC(C3)C1)C2
solubility [2]: 63 µM (≈ 24.7 µg/mL)

SMILES: O=C(NCCCc1ccccc1)[C@@H]1C[C@H]1c1ccccc1 (relative stereo)
IC50 [1]: 288 nM

The remaining compounds from weak to strong by IC50 [1], led by results:

IC50 [1]: 222 nM
SMILES: O=C(NCCCc1ccccc1)C1CC=CCC1 (stereo unspecified)

IC50 [1]: 180 nM
SMILES: O=C(NCCCCc1ccccc1)C12CC3CC(CC(C3)C1)C2

IC50 [1]: 101 nM
SMILES: CCOC(=O)c1ccc(NC(=O)C23CC4CC(CC(C4)C2)C3)cc1

IC50 [1]: 78 nM
SMILES: COC(=O)C1CCC(C(=O)NCCCc2ccccc2)CC1 (stereo unspecified)

IC50 [1]: 65 nM
SMILES: COC(=O)c1ccc2cc(NC(=O)C34CC5CC(CC(C5)C3)C4)ccc2c1

IC50 [1]: 64 nM
SMILES: O=C(NCCCc1ccccc1)C1CCC(C(F)(F)F)CC1 (stereo unspecified)

IC50 [1]: 58 nM
SMILES: CC(C)(C)C1CCC(C(=O)NCCCc2ccccc2)CC1 (stereo unspecified)

IC50 [1]: 41 nM
SMILES: O=C(NCCCc1ccccc1)C12CC3CC(CC(C3)C1)C2

IC50 [1]: 15 nM
SMILES: O=C(NCCCc1ccccc1)C1CCc2ccccc2C1 (stereo unspecified)

IC50 [1]: 9.1 nM
solubility [2]: 125 µM (≈ 40.9 µg/mL)
fold change (FC) [3]: 2
SMILES: COC(=O)c1ccc(CNC(=O)C23CC4CC(CC(C4)C2)C3)cc1

IC50 [1]: 6.6 nM
solubility [2]: 31 µM (≈ 9.9 µg/mL)
SMILES: COC(=O)c1ccc(CNC(=O)c2ccc3ccccc3c2)cc1

IC50 [1]: 2.4 nM
solubility [2]: 15 µM (≈ 5.24 µg/mL)
SMILES: COC(=O)c1ccc(CNC(=O)c2ccc3cc(OC)ccc3c2)cc1

IC50 [1]: 2.1 nM
solubility [2]: 125 µM (≈ 40.4 µg/mL)
fold change (FC) [3]: 2
SMILES: COC(=O)c1ccc(CNC(=O)C2CCc3ccccc3C2)cc1 (stereo unspecified)

IC50 [1]: 1.8 nM
solubility [2]: 31 µM (≈ 10.4 µg/mL)
SMILES: COC(=O)c1ccc(CNC(=O)c2ccc3cc(O)ccc3c2)cc1
